Data published in ChEMBL document CHEMBL4842318, “A γ-lactam siderophore antibiotic effective against multidrug-resistant Pseudomonas aeruginosa, Klebsiella pneumoniae, and Acinetobacter spp” (Eur J Med Chem, 2021).

Assays:
CYP2C8 = molecular target: T1, CYP2C8 (Homo sapiens, UniProt P10632); test: Inhibition of CYP2C8 (unknown origin) at 100 uM; format: ADME
T1 sequence (P10632 whole entry): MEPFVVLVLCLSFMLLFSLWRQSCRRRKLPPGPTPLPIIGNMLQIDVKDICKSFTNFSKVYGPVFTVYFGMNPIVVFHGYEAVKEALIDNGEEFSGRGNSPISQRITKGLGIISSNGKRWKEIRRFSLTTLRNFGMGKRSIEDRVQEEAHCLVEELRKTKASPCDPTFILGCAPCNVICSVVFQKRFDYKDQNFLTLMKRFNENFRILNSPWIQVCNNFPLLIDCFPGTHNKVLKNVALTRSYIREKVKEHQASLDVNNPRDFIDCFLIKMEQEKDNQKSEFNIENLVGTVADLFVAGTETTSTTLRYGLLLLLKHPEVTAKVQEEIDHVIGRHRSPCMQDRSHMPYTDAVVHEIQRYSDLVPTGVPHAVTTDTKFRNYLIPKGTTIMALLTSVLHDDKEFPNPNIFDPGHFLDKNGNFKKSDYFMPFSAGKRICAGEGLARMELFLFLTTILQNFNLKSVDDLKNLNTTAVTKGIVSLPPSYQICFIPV

[1] = Plasma concentration in SC dosed CD-1 mouse treated four times at 6 hrs interval measured after 0.5 hrs; format: ADME, organism-based
In short: (§1)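 CD-1 mice dosed SC at 50 mg/kg. Plasma sampled at 0.167 to 24 h, three individual mice per time point, reported as mean and SD in ng/mL.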

Acinetobacter baumannii [2] = test: Antibacterial activity against carbapenem resistant Acinetobacter baumannii isolate PR-326 assessed as inhibition of bacterial growth at 1:1 compound to sulbactam concentration by microdilution method; format: functional
In short: (§2)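 Iron-depleted (Chelex-treated) cation-adjusted Mueller-Hinton broth microdilution; inoculum 6 × 10^4 cfu/mL. Test agent and sulbactam mixed 1:1 by mass and serially 2-fold diluted together. MIC in μg/mL.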

Pseudomonas aeruginosa [3] = test: Antibacterial activity against wild type Pseudomonas aeruginosa isolate PR-673 leucine at 533 residue assessed as inhibition of bacterial growth by microdilution method; format: functional
In short: (§3)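 Broth microdilution MIC in iron-depleted (Chelex resin-treated) cation-adjusted Mueller-Hinton broth, following the protocol used for siderophore-containing antibiotics. Inoculum was lowered to 6 × 10^4 cfu/mL.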

[4] = Substrate activity at VIM-2 (unknown origin) assessed as Kcat by measuring hydrolysis by spectrophotometry; format: ADME
In short: (§4)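 Substrate hydrolysis (600 μM start) followed at 336 nm (Δε336 = −4362 M−1 cm−1, 0.2 cm cuvette) to completion; velocities over 10 s intervals along progress curve; Km, Vmax from double reciprocal plot, kcat = Vmax/[E].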

[5] = Substrate activity at OXA-23 (unknown origin) assessed as Kcat by measuring hydrolysis by spectrophotometry; format: ADME
Pseudomonas aeruginosa [6] = test: Antibacterial activity against wild type Pseudomonas aeruginosa isolate PR-636 leucine at 533 residue assessed as inhibition of bacterial growth by microdilution method; format: functional; in short: as §3
Acinetobacter baumannii [7] = test: Antibacterial activity against carbapenem susceptible Acinetobacter baumannii isolate PR-464 assessed as inhibition of bacterial growth at 1:1 compound to sulbactam concentration by microdilution method; format: functional
In short: (§5)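 Broth microdilution MIC in Chelex-treated, iron-depleted cation-adjusted Mueller-Hinton broth, inoculum 6 × 10^4 cfu/mL. Compound and sulbactam combined 1:1 by mass in a 2-fold dilution series.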

[8] = Antibacterial activity against carbapenem susceptible Acinetobacter nosocomialis isolate PR-412 assessed as inhibition of bacterial growth in presence of 20 ug/ml sulbactam by microdilution method; format: functional; details: dose 20 µg/ml
In short: (§6)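 MIC by broth microdilution using iron-depleted (Chelex-treated) cation-adjusted Mueller-Hinton broth and 6 × 10^4 cfu/mL inoculum. Compound serially diluted with sulbactam held constant at 20 μg/mL.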

[9] = Plasma concentration in SC dosed CD-1 mouse treated four times at 6 hrs interval measured after 1 hrs; format: ADME, organism-based; in short: as §1
[10] = Substrate activity at IMP-1 (unknown origin) assessed as ratio of Kcat to Km by measuring hydrolysis by spectrophotometry; format: ADME; in short: as §4
Acinetobacter baumannii [11] = test: Antibacterial activity against carbapenem resistant Acinetobacter baumannii isolate PR-459 assessed as inhibition of bacterial growth in presence of 20 ug/ml sulbactam by microdilution method; format: functional; details: dose 20 µg/ml
Acinetobacter baumannii [12] = test: Antibacterial activity against carbapenem resistant Acinetobacter baumannii isolate PR-387 assessed as bacterial growth inhibition by microdilution method; format: functional
In short: (§7)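 Broth microdilution in Chelex-treated, iron-depleted cation-adjusted Mueller-Hinton broth, following the protocol used for siderophore-containing antibiotics; inoculum lowered to 6 × 10^4 cfu/mL; MIC read as growth inhibition, in μg/mL.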

[13] = Substrate activity at NDM1 (unknown origin) assessed as ratio of Kcat to Km by measuring hydrolysis by spectrophotometry; format: ADME; in short: as §4
[14] = Antibacterial activity against carbapenem susceptible Acinetobacter nosocomialis isolate PR-362 assessed as inhibition of bacterial growth in presence of 20 ug/ml sulbactam by microdilution method; format: functional; details: dose 20 µg/ml; in short: as §6
Acinetobacter baumannii [15] = test: Antibacterial activity against carbapenem resistant Acinetobacter baumannii isolate PR-387 assessed as inhibition of bacterial growth in presence of 20 ug/ml sulbactam by microdilution method; format: functional; details: dose 20 µg/ml
[16] = Antibacterial activity against carbapenem susceptible Acinetobacter nosocomialis isolate PR-362 assessed as inhibition of bacterial growth at 1:1 compound to sulbactam concentration by microdilution method; format: functional; in short: as §5
Acinetobacter baumannii [17] = test: Antibacterial activity against carbapenem resistant Acinetobacter baumannii isolate PR-399 assessed as bacterial growth inhibition by microdilution method; format: functional; in short: as §7
Acinetobacter baumannii [18] = test: Antibacterial activity against carbapenem resistant Acinetobacter baumannii isolate PR-314 assessed as inhibition of bacterial growth in presence of 20 ug/ml sulbactam by microdilution method; format: functional; details: dose 20 µg/ml
Acinetobacter baumannii [19] = test: Antibacterial activity against carbapenem resistant Acinetobacter baumannii isolate PR-423 assessed as inhibition of bacterial growth in presence of 20 ug/ml sulbactam by microdilution method; format: functional; details: dose 20 µg/ml
Acinetobacter baumannii [20] = test: Antibacterial activity against carbapenem resistant Acinetobacter baumannii isolate PR-387 assessed as inhibition of bacterial growth at 1:1 compound to sulbactam concentration by microdilution method; format: functional; in short: as §2
Acinetobacter baumannii [21] = test: Antibacterial activity against carbapenem resistant Acinetobacter baumannii isolate PR-399 assessed as inhibition of bacterial growth at 1:1 compound to sulbactam concentration by microdilution method; format: functional; in short: as §2
[22] = Substrate activity at IMP-1 (unknown origin) assessed as Kcat by measuring hydrolysis by spectrophotometry; format: ADME; in short: as §4
[23] = Antibacterial activity against carbapenem susceptible Acinetobacter nosocomialis isolate PR-365 assessed as bacterial growth inhibition by microdilution method; format: functional; in short: as §3
[24] = Permeability in human Caco-2 cells; format: ADME, cell-based
[25] = molecular target: Penicillin-binding protein 3 (Pseudomonas aeruginosa, UniProt Q51504); test: Inhibition of Pseudomonas aeruginosa PBP3 assessed as reduction in fluorescence intensity using Bocillin-protein as fluorescent substrate preincubated for 20 mins measured after 20 mins by SDS PAGE analysis
Sequence of Penicillin-binding protein 3 (Q51504 whole entry): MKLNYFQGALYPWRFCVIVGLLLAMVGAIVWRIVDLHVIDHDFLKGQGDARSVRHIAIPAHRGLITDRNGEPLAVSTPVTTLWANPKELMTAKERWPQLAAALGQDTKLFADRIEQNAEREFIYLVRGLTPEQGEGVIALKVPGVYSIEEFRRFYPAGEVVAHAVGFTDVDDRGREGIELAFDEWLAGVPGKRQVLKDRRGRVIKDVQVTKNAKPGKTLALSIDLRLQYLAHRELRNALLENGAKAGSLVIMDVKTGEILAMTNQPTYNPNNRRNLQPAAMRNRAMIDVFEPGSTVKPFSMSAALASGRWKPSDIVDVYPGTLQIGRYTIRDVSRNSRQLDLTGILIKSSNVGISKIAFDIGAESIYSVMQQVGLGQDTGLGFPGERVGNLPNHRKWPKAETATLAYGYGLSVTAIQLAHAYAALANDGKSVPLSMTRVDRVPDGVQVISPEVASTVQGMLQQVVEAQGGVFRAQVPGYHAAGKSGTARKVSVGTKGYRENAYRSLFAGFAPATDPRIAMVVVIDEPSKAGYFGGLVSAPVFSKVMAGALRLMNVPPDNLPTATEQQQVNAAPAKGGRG
In short: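 Purified soluble P. aeruginosa PBP3 at 1.6 μM in 10 mM PBS, pH 7.4. Preincubated with increasing compound concentrations for 20 min at 37 °C, then 50 μM Bocillin added for a further 20 min. Stopped with SDS loading dye and 2 min boiling, then run on SDS-PAGE and imaged at 365 nm. IC50 taken as the concentration halving Bocillin-labelled band fluorescence.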

Pseudomonas aeruginosa [26] = test: Antibacterial activity against Pseudomonas aeruginosa isolate PR-564 leucine at 533 residue assessed as inhibition of bacterial growth by microdilution method; format: functional; in short: as §7

**Q.** Which results are given for CC(C)(O/N=C(\C(=O)N[C@H]1CN2CC(C(=O)NCCN3C(=O)c4cc(O)c(O)cc4C3=O)=C(C(=O)O)N2C1=O)c1nc(N)sc1Cl)C(=O)O?
**A.** inhibition at 100 µM (CYP2C8): 50%; concentration at 0.5 h [1]: 16200 ng/mL; MIC (Acinetobacter baumannii [2]): 2 µg/mL; MIC (Pseudomonas aeruginosa [3]): > 16 µg/mL; Kcat [4]: 54 s⁻¹; Kcat [5]: Nottraceable; MIC (Pseudomonas aeruginosa [6]): > 16 µg/mL; MIC (Acinetobacter baumannii [7]): ≤ 0.25 µg/mL; MIC [8]: ≤ 0.25 µg/mL; concentration at 1 h [9]: 3280 ng/mL; Kcat/Km [10]: 3000 M⁻¹ s⁻¹; MIC (Acinetobacter baumannii [11]): 4 µg/mL; MIC (Acinetobacter baumannii [12]): > 16 µg/mL; Kcat/Km [13]: 20000 M⁻¹ s⁻¹; MIC [14]: ≤ 0.25 µg/mL; MIC (Acinetobacter baumannii [15]): ≤ 0.25 µg/mL; MIC [16]: ≤ 0.25 µg/mL; MIC (Acinetobacter baumannii [17]): > 16 µg/mL; MIC (Acinetobacter baumannii [18]): ≤ 0.25 µg/mL; MIC (Acinetobacter baumannii [19]): ≤ 0.25 µg/mL; MIC (Acinetobacter baumannii [20]): 16 µg/mL; MIC (Acinetobacter baumannii [21]): 16 µg/mL; Kcat [22]: 5 s⁻¹; MIC [23]: > 16 µg/mL; permeability [24]: Impermeable; IC50 [25]: 5 µM; MIC (Pseudomonas aeruginosa [26]): > 16 µg/mL
